Series [1] is filed under the species Rattus norvegicus. The series can be described thus: Activity of rat 3-hydroxyacyl-CoA dehydrogenase N208A mutant. A digest of the protocol: (§1)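 Rat liver HAD enzymes (wild-type, Asn208Ala, Ser137Ala) were incubated with 3-hydroxyacyl-CoA substrates or fluorinated analogs and NAD⁺ cofactor, so the forward reaction oxidizes the 3-hydroxyl to a keto group while NAD⁺ is reduced to NADH. Kinetic studies derived parameters including Vmax.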

The species entered for series [2] is Rattus norvegicus. Description: Activity of rat 3-hydroxyacyl-CoA dehydrogenase S137A mutant. A digest of the protocol:
as §1

Substrate in series [3]: CCC/C=C/C(O)C(F)C(=O)SCCNC(=O)CCNC(=O)[C@H](O)C(C)(C)COP(=O)(O)OP(=O)(O)OC[C@H]1O[C@@H](n2cnc3c(N)ncnc32)[C@H](O)[C@@H]1OP(=O)(O)O
The series can be described thus: (§2) Activity of rat 3-hydroxyacyl-CoA dehydrogenase. A digest of the protocol: as §1

Substrate in series [4]: CCC/C=C/C(O)CC(=O)SCCNC(=O)CCNC(=O)[C@H](O)C(C)(C)COP(=O)(O)OP(=O)(O)OC[C@H]1O[C@@H](n2cnc3c(N)ncnc32)[C@H](O)[C@@H]1OP(=O)(O)O
The series is described as §2. In outline:
as §1

Substrate in series [5]: CCCCCC(O)C(F)C(=O)SCCNC(=O)CCNC(=O)[C@H](O)C(C)(C)COP(=O)(O)OP(=O)(O)OC[C@H]1O[C@@H](n2cnc3c(N)ncnc32)[C@H](O)[C@@H]1OP(=O)(O)O
Described as §2. In outline: as §1

Substrate in series [6]: CCCCCC(O)CC(=O)SCCNC(=O)CCNC(=O)[C@H](O)C(C)(C)COP(=O)(O)OP(=O)(O)OC[C@H]1O[C@@H](n2cnc3c(N)ncnc32)[C@H](O)[C@@H]1OP(=O)(O)O
Described as §2. In outline:
as §1

Broadly, the Km is the concentration of substrate that gives half-maximal velocity. The Vmax is the rate approached at saturating substrate.

In the case of `CCC/C=C/C(O)C(F)C(=O)SCCNC(=O)CCNC(=O)[C@H](O)C(C)(C)COP(=O)(O)OP(=O)(O)OC[C@H]1O[C@@H](n2cnc3c(N)ncnc32)[C@H](O)[C@@H]1OP(=O)(O)O` (some centres not stated), in the series filed under Rattus norvegicus [1], the Km came to 44.9 µM and the Vmax was determined as 0.1 µmol/min/mg. Also, in the series filed under Rattus norvegicus [2], the Km was 55.7 µM and the Vmax worked out at 0.17 µmol/min/mg.
Taken in the same sequence, the figures for `CCC/C=C/C(O)CC(=O)SCCNC(=O)CCNC(=O)[C@H](O)C(C)(C)COP(=O)(O)OP(=O)(O)OC[C@H]1O[C@@H](n2cnc3c(N)ncnc32)[C@H](O)[C@@H]1OP(=O)(O)O` (some centres not stated) were 49.6 µM, 1.08 µmol/min/mg, 53.2 µM and 0.46 µmol/min/mg.
For the molecule `CCCCCC(O)CC(=O)SCCNC(=O)CCNC(=O)[C@H](O)C(C)(C)COP(=O)(O)OP(=O)(O)OC[C@H]1O[C@@H](n2cnc3c(N)ncnc32)[C@H](O)[C@@H]1OP(=O)(O)O` (some centres not stated), in the series filed under Rattus norvegicus [1], the Km was determined as 46.8 µM and the Vmax is 0.28 µmol/min/mg.

B1: Peroxisomal multifunctional enzyme type 2 (Rattus norvegicus), P97852 (protein)
chain: MASPLRFDGRVVLVTGAGGGLGRAYALAFAERGALVVVNDLGGDFKGVGKGSSAADKVVEEIRRRGGKAVANYDSVEAGEKLVKTALDTFGRIDVVVNNAGILRDRSFSRISDEDWDIIQRVHLRGSFQVTRAAWDHMKKQNYGRIIMTASASGIYGNFGQANYSAAKLGLLGLANTLVIEGRKNNIHCNTIAPNAGSRMTETVMPEDLVEALKPEYVAPLVLWLCHESCEENGGLFEVGAGWIGKLRWERTLGAIVRKRNQPMTPEAVRDNWVKICDFSNASKPKSIQESTGGIIEVLHKIDSEGISQNHTGQVASADASGFAGVVGHKLPSFSSSYTELQCIMYALGVGASVKNPKDLKFVYEGSADFSCLPTFGVIVAQKSLMSGGLAEVPGLSINFAKVLHGEQYLELYKPLPRSGELKCEAVIADILDKGSGIVIVMDVYSYSGKELICYNQFSVFVVGSGGFGGKRTSEKLKAAVAVPSRPPDAVLRDTTSLNQAALYRLSGDSNPLHIDPSFASIAGFEKPILHGLCTFGFSARHVLQQFADNDVSRFKAIKVRFAKPVYPGQTLQTEMWKEGNRIHFQTKVQETGDIVISNAYVDLVPTSGVSAQTPSEGGALQSALVFGEIGRRLKDVGREVVKKVNAVFEWHITKNGNVAAKWTIDLKNGSGEVYQGPAKGSADTTITISDEDFMEVVLGKLNPQNAFFSGRLKARGNIMLSQKLQMILKDYAKL
For B1, the Km amounted to 46.8 µM in series [3], 20 µM in series [4], 69.3 µM in series [5] and 34.6 µM in series [6]. The Vmax came out at 11.7 µmol/min/mg in series [3], 21.8 µmol/min/mg in series [4] and 10.5 µmol/min/mg in series [6].

These data come from ChEMBL document CHEMBL1139903, “Formation of an enolate intermediate is required for the reaction catalyzed by 3-hydroxyacyl-CoA dehydrogenase” (Bioorg Med Chem Lett, 2007).
